# Experimental data from different studies.
# Each line is one published result; the experiments were not run side by side.
# Target: Tyrosine-protein kinase Fer (FER, Homo sapiens, UniProt P16591)
Compound,effect on,mode,method,concentration,quantity,result
CC/C(=N\NC(=O)NCc1cccc(O)c1)c1ccc(O)c(C)c1O,enzyme activity,inhibitor,,0.1 µM,inhibition,-2.3%
Cc1ccc(C(=O)Nc2ccc(CN3CCN(C)CC3)c(C(F)(F)F)c2)cc1C#Cc1cnc2cccnn12,enzyme activity,,,23.5 nM,remaining activity,94%
C[C@H](c1ccc(F)cc1)N(Cc1cccc(C(=O)O)c1)C(=O)c1cnc2ccccc2c1,cell-free assay,,competition with immobilised ligand,1 µM,remaining binding,100%
O=C(Nc1cnn(-c2csc(C(=O)NC3COC3)c2)c1)Nc1ccccc1Cl,enzyme activity,inhibitor,,5 µM,remaining activity,101%
N#CCCc1ccc2c(c1)-c1[nH]c3ccc([N+](=O)[O-])cc3c1CC(=O)N2,cell-free assay,,,0.5 µM,remaining signal,72.7%
Cc1ccc(NC(=O)c2ccc(C)c(C(F)(F)F)c2)cc1C#Cc1nn(C2CCC(O)CC2)c2ncnc(N)c12 (stereo not shown),cell-free assay,,,10 µM,remaining signal,67%
Cc1ccc(Nc2nccc(N(C)c3ccc4c(C)n(C)nc4c3)n2)cc1S(N)(=O)=O,enzyme activity,inhibitor,,0.3 µM,inhibition,-24%
CCCOc1ccc(OC)c(F)c1C(=O)c1ccc(C(=O)N[C@@H]2CNC[C@H]2NC(=O)c2ccc3[nH]ncc3c2)cc1,enzyme activity,inhibitor,,10 µM,remaining activity,105%
CCN(CC)CCNC(=O)c1c(C)[nH]c(/C=C2\C(=O)Nc3ccc(Cl)cc32)c1C,enzyme activity,inhibitor,,0.5 µM,remaining activity,17.7%
C[C@@H]1CN(c2cc(-c3n[nH]c4ccc(OC5(C)CC5)cc34)ncn2)C[C@H](C)O1,cell-free assay,,competition with immobilised ligand,0.1 µM,remaining binding,86%
C[C@@H]1CCN(C(=O)CC#N)C[C@@H]1N(C)c1ncnc2[nH]ccc12,cell-free assay,,,0.5 µM,remaining signal,104%
CC(C)(C)c1nc(-c2cccc(NS(=O)(=O)c3c(F)cccc3F)c2F)c(-c2ccnc(N)n2)s1,enzyme activity,inhibitor,radiometric,1 µM,remaining activity,94%
C[C@@H](c1cccc(C#N)c1)n1cc(Cl)cc(C(N)=O)c1=N,cell-free assay,,competition with immobilised ligand,1 µM,remaining binding,100%
CNC(=O)c1cc(Oc2ccc(NC(=O)Nc3ccc(Cl)c(C(F)(F)F)c3)cc2)ccn1,enzyme activity,inhibitor,,10 µM,inhibition,-30%
O=C1Nc2ccc(Cl)cc2C1=Cc1cc(Cl)c(O)c(Cl)c1,cell-free assay,,,0.5 µM,remaining signal,92.1%
O=C(N1CCS(=O)(=O)CC1)N1C[C@H](c2ccc(OC(F)(F)F)cc2)C[C@H](c2nc(C3CC3)no2)C1,cell-free assay,,competition with immobilised ligand,1 µM,remaining binding,100%
Nc1ncnc2occ(-c3ccc(NC(=O)Nc4cc(C(F)(F)F)ccc4F)cc3)c12,cell-free assay,,,20 µM,remaining signal,9%
CCCS(=O)(=O)Nc1ccc(F)c(C(=O)c2c[nH]c3ncc(-c4ccc(Cl)cc4)cc23)c1F,enzyme activity,inhibitor,,1 µM,inhibition,< 10%
COc1cc(Cl)c(C(=O)N[C@@H](CN[C@H]2CC[C@@H](N)CC2)Cc2ccc(C#N)cc2)cc1-c1ccc(CN[C@H](C)c2ccc(C)cc2)o1,enzyme activity,inhibitor,,1 µM,remaining activity,96%
O=C(O)c1ccc2c3c1cccc3c(=O)n1c3ccccc3nc21,enzyme activity,inhibitor,,0.5 µM,remaining activity,96.5%
Nc1cnc(N2CCc3cc(S(=O)(=O)Nc4c(F)cc(Cl)cc4F)cc(N4CCCC4=O)c32)nc1,cell-free assay,,competition with immobilised ligand,1 µM,remaining binding,100%
CNc1cccc2cc(C(=O)Nc3ccc(C(=O)O)cc3)c(=O)[nH]c12,enzyme activity,inhibitor,,10 µM,inhibition,1.6%
O=C(Nc1cnn(-c2csc(C(=O)NC3COC3)c2)c1)Nc1c(F)cccc1Cl,enzyme activity,inhibitor,,5 µM,remaining activity,89.8%
COc1ccc(C(=O)Nc2sc3c(c2C(N)=O)CCCC3)cc1OC,enzyme activity,inhibitor,,0.5 µM,remaining activity,89.8%
CCOCCn1cc(C(=O)Nc2ccc(-n3nc(-c4cccnc4)cc3C(F)(F)F)cn2)ccc1=O,cell-free assay,,competition with immobilised ligand,1 µM,remaining binding,100%
CCN(CC)CCNC(=O)c1c(C)[nH]c(/C=C2\C(=O)Nc3ccc(F)cc32)c1C,enzyme activity,inhibitor,,10 µM,inhibition,55%
COc1cc2ncnc(Nc3ccc(Oc4ccccc4)cc3C)c2cc1OC,enzyme activity,inhibitor,,1 µM,inhibition,54%
O=C1NC(=O)c2cc(Nc3ccc(F)cc3)c(Nc3ccc(F)cc3)cc21,cell-free assay,,,0.5 µM,remaining signal,96.4%
CCCCN(CCCC)C(=O)CN1C[C@H](c2cc(OC)c3c(c2)OCO3)[C@@H](C(=O)O)[C@@H]1CC(C)(C)CCC,cell-free assay,,competition with immobilised ligand,1 µM,remaining binding,100%
COc1cc(Nc2c(C#N)cnc3cc(OCCCN4CCN(C)CC4)c(OC)cc23)c(Cl)cc1Cl,cell-free assay,,,0.5 µM,remaining signal,54.6%
CC(=O)N1CCC(c2ccc(C(=O)NC3=NCCN3)cc2C(F)(F)F)CC1,cell-free assay,,competition with immobilised ligand,1 µM,remaining binding,93%
